Data taken from ChEMBL document CHEMBL4145497, “Discovery of 2-aminothiazolyl berberine derivatives as effectively antibacterial agents toward clinically drug-resistant Gram-negative Acinetobacter baumanii” (Eur J Med Chem, 2018).
Values after ≈ are worked out from the molar mass of the structure shown. Active and inactive are the calls of the source. The calls are words filed in the database; no cut-off is given here.

How the values were obtained:
Candida parapsilosis = assay: Antifungal activity against Candida parapsilosis ATCC 22019 by CLSI two fold serial dilution method; format: functional; details: Lodderomyces parapsilosis
Candida tropicalis = assay: Antifungal activity against drug-resistant Candida tropicalis by CLSI two fold serial dilution method; format: functional
Escherichia coli [1] = assay: Antibacterial activity against Escherichia coli DH52 after 18 to 24 hrs by CLSI two fold serial dilution method; format: functional
Pseudomonas aeruginosa [2] = assay: Antibacterial activity against drug-resistant Pseudomonas aeruginosa after 18 to 24 hrs by CLSI two fold serial dilution method; format: functional
Candida albicans [3] = assay: Antifungal activity against Candida albicans ATCC 76615 by CLSI two fold serial dilution method; format: functional
Pseudomonas aeruginosa [4] = assay: Antibacterial activity against Pseudomonas aeruginosa ATCC 27853 after 18 to 24 hrs by CLSI two fold serial dilution method; format: functional
Escherichia coli [5] = assay: Potency index, ratio of norfloxacin MIC to compound MIC for antibacterial activity against Escherichia coli DH52; format: functional
Bacillus subtilis = assay: Antibacterial activity against Bacillus subtilis ATCC 21216 after 18 to 24 hrs by CLSI two fold serial dilution method; format: functional
Pichia norvegensis = assay: Antifungal activity against Candida mycoderma ATCC 96918 by CLSI two fold serial dilution method; format: functional
Acinetobacter baumannii [6] = assay: Antibacterial activity against drug-resistant Acinetobacter baumannii after 18 to 24 hrs by CLSI two fold serial dilution method; format: functional
Aspergillus fumigatus = assay: Antifungal activity against drug-resistant Aspergillus fumigatus by CLSI two fold serial dilution method; format: functional
Klebsiella pneumoniae = assay: Antibacterial activity against drug-resistant Klebsiella pneumoniae after 18 to 24 hrs by CLSI two fold serial dilution method; format: functional
Candida albicans [7] = assay: Antifungal activity against drug-resistant Candida albicans by CLSI two fold serial dilution method; format: functional
Micrococcus luteus [8] = assay: Antibacterial activity against Micrococcus luteus ATCC 4698 after 18 to 24 hrs by CLSI two fold serial dilution method; format: functional
Saccharomyces cerevisiae = assay: Antifungal activity against Saccharomyces cerevisiae ATCC 9763 by CLSI two fold serial dilution method; format: functional
Staphylococcus aureus [9] = assay: Antibacterial activity against methicillin-resistant Staphylococcus aureus N315 after 18 to 24 hrs by CLSI two fold serial dilution method; format: functional
Escherichia coli [10] = assay: Antibacterial activity against drug-resistant Escherichia coli after 18 to 24 hrs by CLSI two fold serial dilution method; format: functional
Staphylococcus aureus [11] = assay: Antibacterial activity against Staphylococcus aureus ATCC 25923 after 18 to 24 hrs by CLSI two fold serial dilution method; format: functional
Aspergillus flavus = assay: Antifungal activity against Aspergillus flavus ATCC 204304 by CLSI two fold serial dilution method; format: functional
Cyberlindnera jadinii = assay: Antifungal activity against Candida utilis ATCC 9950 by CLSI two fold serial dilution method; format: functional; details: Williopsis jadinii
Enterococcus faecalis = assay: Antibacterial activity against drug-resistant Enterococcus faecalis after 18 to 24 hrs by CLSI two fold serial dilution method; format: functional
Micrococcus luteus [12] = assay: Potency index, ratio of berberine MIC to compound MIC for antibacterial activity against Micrococcus luteus ATCC 4698; format: functional
[13] = Aqueous solubility of the compound in phosphate buffer at pH 7.4 after 3 hrs by UV detection assay; format: physicochemical
Outline: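 Water solubility measured at physiological pH, with berberine as the control.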

Acinetobacter baumannii [14] = assay: Induction of membrane permeabilization in drug-resistant Acinetobacter baumannii at 0.024 umol/ml incubated for 1 hr measured up to 120 mins by propidium iodide staining-based fluorescence spectra analysis; format: functional, organism-based
Acinetobacter baumannii [15] = assay: Bactericidal activity against drug-resistant Acinetobacter baumannii assessed as reduction in number of viable bacterial load at 8 nmol/ml with in 2 hrs by time kill assay; format: functional
Acinetobacter baumannii [16] = assay: Antibacterial activity against drug-resistant Acinetobacter baumannii at 0.7 ug/ml measured 12 hrs post 10 serial passages; format: functional, organism-based
[17] = Cytotoxicity against human LO2 cells assessed as cell viability at 1.5625 to 100 ug/ml after 48 hrs by MTT assay relative to control; format: cell-based, L02; details: read-out: Activity
Outline: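 Human hepatocyte LO2 cells exposed to compound across a concentration range for 48 h; viability read by colorimetric MTT assay; standard deviation from three independent experiments.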

solubility at 3 h [13] [µg/mL]	SMILES	MIC (Candida parapsilosis) [µM]	MIC (Candida tropicalis) [µM]	MIC (Escherichia coli [1]) [µM]	MIC (Pseudomonas aeruginosa [2]) [µM]	MIC (Candida albicans [3]) [µM]	MIC (Pseudomonas aeruginosa [4]) [µM]	Ratio (Escherichia coli [5])	MIC (Bacillus subtilis) [µM]	MIC (Pichia norvegensis) [µM]	MIC (Acinetobacter baumannii [6]) [µM]	MIC (Aspergillus fumigatus) [µM]	MIC (Klebsiella pneumoniae) [µM]	MIC (Candida albicans [7]) [µM]	MIC (Micrococcus luteus [8]) [µM]	MIC (Saccharomyces cerevisiae) [µM]	MIC (Staphylococcus aureus [9]) [µM]	MIC (Staphylococcus aureus [11]) [µM]	MIC (Aspergillus flavus) [µM]	MIC (Cyberlindnera jadinii) [µM]	further results
–	CCCCCCCCCCOc1c(OC)cc(/C=N/NC(N)=S)c2c1CN1CCc3cc4c(cc3C1C2)OCO4 (stereo not drawn)	110 (≈ 62.3 µg/mL)	30 (≈ 17 µg/mL)	30 (≈ 17 µg/mL)	230 (≈ 130 µg/mL)	60 (≈ 34 µg/mL)	230 (≈ 130 µg/mL)	53	230 (≈ 130 µg/mL)	230 (≈ 130 µg/mL)	10 (≈ 5.67 µg/mL)	7 (≈ 3.97 µg/mL)	230 (≈ 130 µg/mL)	60 (≈ 34 µg/mL)	230 (≈ 130 µg/mL)	230 (≈ 130 µg/mL)	30 (≈ 17 µg/mL)	30 (≈ 17 µg/mL)	450 (≈ 255 µg/mL)	450 (≈ 255 µg/mL)	MIC (Escherichia coli [10]): 30 µM (≈ 17 µg/mL); MIC (Enterococcus faecalis): 30 µM (≈ 17 µg/mL)
374 to 3190 (≈ 0.669 to 5.71 mM)	COc1cc(/C=N/Nc2nccs2)c2c(c1OCc1ccc(F)cc1)CN1CCc3cc4c(cc3C1C2)OCO4 (stereo not drawn)	30 (≈ 16.8 µg/mL)	–	460 (≈ 257 µg/mL)	–	230 (≈ 128 µg/mL)	230 (≈ 128 µg/mL)	–	230 (≈ 128 µg/mL)	120 (≈ 67 µg/mL)	–	–	–	–	60 (≈ 33.5 µg/mL)	460 (≈ 257 µg/mL)	–	110 (≈ 61.4 µg/mL)	460 (≈ 257 µg/mL)	230 (≈ 128 µg/mL)	Ratio (Micrococcus luteus [12]): 12
–	CCCCCCOc1c(OC)cc(/C=N/NC(N)=S)c2c1CN1CCc3cc4c(cc3C1C2)OCO4 (stereo not drawn)	60 (≈ 30.6 µg/mL)	60 (≈ 30.6 µg/mL)	30 (≈ 15.3 µg/mL)	60 (≈ 30.6 µg/mL)	60 (≈ 30.6 µg/mL)	60 (≈ 30.6 µg/mL)	53	130 (≈ 66.4 µg/mL)	250 (≈ 128 µg/mL)	60 (≈ 30.6 µg/mL)	130 (≈ 66.4 µg/mL)	130 (≈ 66.4 µg/mL)	60 (≈ 30.6 µg/mL)	250 (≈ 128 µg/mL)	500 (≈ 255 µg/mL)	130 (≈ 66.4 µg/mL)	130 (≈ 66.4 µg/mL)	250 (≈ 128 µg/mL)	250 (≈ 128 µg/mL)	MIC (Escherichia coli [10]): 30 µM (≈ 15.3 µg/mL); MIC (Enterococcus faecalis): 30 µM (≈ 15.3 µg/mL)
1660 (≈ 3.68 mM)	COc1cc(/C=N/Nc2nccs2)c2c(c1O)CN1CCc3cc4c(cc3C1C2)OCO4 (stereo not drawn)	40 (≈ 18 µg/mL)	–	280 (≈ 126 µg/mL)	–	140 (≈ 63.1 µg/mL)	140 (≈ 63.1 µg/mL)	–	140 (≈ 63.1 µg/mL)	140 (≈ 63.1 µg/mL)	–	–	–	–	70 (≈ 31.5 µg/mL)	570 (≈ 257 µg/mL)	–	140 (≈ 63.1 µg/mL)	280 (≈ 126 µg/mL)	280 (≈ 126 µg/mL)	–

SMILES	solubility at 3 h [13] [µg/mL]	MIC (Candida parapsilosis) [µM]	MIC (Candida tropicalis) [µM]	MIC (Escherichia coli [1]) [µM]	MIC (Pseudomonas aeruginosa [2]) [µM]	MIC (Candida albicans [3]) [µM]	MIC (Pseudomonas aeruginosa [4]) [µM]	Ratio (Escherichia coli [5])	MIC (Bacillus subtilis) [µM]	MIC (Pichia norvegensis) [µM]	MIC (Acinetobacter baumannii [6]) [µM]	MIC (Aspergillus fumigatus) [µM]	MIC (Klebsiella pneumoniae) [µM]	MIC (Candida albicans [7]) [µM]	MIC (Micrococcus luteus [8]) [µM]	MIC (Saccharomyces cerevisiae) [µM]	MIC (Staphylococcus aureus [9]) [µM]	MIC (Staphylococcus aureus [11]) [µM]	MIC (Aspergillus flavus) [µM]	MIC (Cyberlindnera jadinii) [µM]	further results
COc1cc(/C=N/Nc2nccs2)c2c(c1OCc1ccc(Cl)cc1Cl)CN1CCc3cc4c(cc3C1C2)OCO4 (stereo not drawn)	1900 (≈ 3.12 mM)	7 (≈ 4.27 µg/mL)	–	840 (≈ 512 µg/mL)	–	420 (≈ 256 µg/mL)	210 (≈ 128 µg/mL)	–	210 (≈ 128 µg/mL)	420 (≈ 256 µg/mL)	–	–	–	–	110 (≈ 67 µg/mL)	840 (≈ 512 µg/mL)	–	110 (≈ 67 µg/mL)	420 (≈ 256 µg/mL)	210 (≈ 128 µg/mL)	Activity (Acinetobacter baumannii [14]): Active; Activity (Acinetobacter baumannii [15]): >3 deltalog10CFU/ml; Activity (Acinetobacter baumannii [16]): Active; viability at 48 h [17]: > 80.5%
